Assay results: ChEMBL document CHEMBL3632511, “Oxopyrido[2,3-d]pyrimidines as Covalent L858R/T790M Mutant Selective Epidermal Growth Factor Receptor (EGFR) Inhibitors” (ACS Med Chem Lett, 2015)
The source made the active and inactive calls. No cut-off for these calls is given here.

Tests used:
NCI-H1975 [1] = assay: Cytotoxicity against human NCI-H1975 cells harboring EGFR L858R/T790M double mutant assessed as inhibition of cell proliferation after 72 hrs by CellTiter-Glo assay; format: functional, cell-based; details: NCI-H1975, 72 h
[2] = Cytotoxicity against human HCC827 cells harboring EGFR 746 to 750 deletion mutant assessed as inhibition of cell proliferation after 72 hrs by CellTiter-Glo assay; format: functional, cell-based; details: HCC827, 72 h
A-431 = assay: Cytotoxicity against human A431 cells expressing wild-type EGFR assessed as inhibition of cell proliferation after 72 hrs by CellTiter-Glo assay; format: cell-based; details: A-431, 72 h
human MDR1 (P-gp) [3] = assay: Efflux ratio of permeability across pig LLC-PK1 cells transfected with human MDR1 gene; format: ADME, cell-based, Sus scrofa
[4] = target: Epidermal growth factor receptor (Homo sapiens, UniProt P00533, 746-750DEL); assay: Inhibition of EGFR 746 to 750 deletion mutant phosphorylation in human HCC827 cells after 60 mins by mesoscale multiplex assay; format: cell-based
Chain of Epidermal growth factor receptor (Homo sapiens, UniProt P00533, 746-750DEL) (P00533 whole entry, looked up, stated change not applied): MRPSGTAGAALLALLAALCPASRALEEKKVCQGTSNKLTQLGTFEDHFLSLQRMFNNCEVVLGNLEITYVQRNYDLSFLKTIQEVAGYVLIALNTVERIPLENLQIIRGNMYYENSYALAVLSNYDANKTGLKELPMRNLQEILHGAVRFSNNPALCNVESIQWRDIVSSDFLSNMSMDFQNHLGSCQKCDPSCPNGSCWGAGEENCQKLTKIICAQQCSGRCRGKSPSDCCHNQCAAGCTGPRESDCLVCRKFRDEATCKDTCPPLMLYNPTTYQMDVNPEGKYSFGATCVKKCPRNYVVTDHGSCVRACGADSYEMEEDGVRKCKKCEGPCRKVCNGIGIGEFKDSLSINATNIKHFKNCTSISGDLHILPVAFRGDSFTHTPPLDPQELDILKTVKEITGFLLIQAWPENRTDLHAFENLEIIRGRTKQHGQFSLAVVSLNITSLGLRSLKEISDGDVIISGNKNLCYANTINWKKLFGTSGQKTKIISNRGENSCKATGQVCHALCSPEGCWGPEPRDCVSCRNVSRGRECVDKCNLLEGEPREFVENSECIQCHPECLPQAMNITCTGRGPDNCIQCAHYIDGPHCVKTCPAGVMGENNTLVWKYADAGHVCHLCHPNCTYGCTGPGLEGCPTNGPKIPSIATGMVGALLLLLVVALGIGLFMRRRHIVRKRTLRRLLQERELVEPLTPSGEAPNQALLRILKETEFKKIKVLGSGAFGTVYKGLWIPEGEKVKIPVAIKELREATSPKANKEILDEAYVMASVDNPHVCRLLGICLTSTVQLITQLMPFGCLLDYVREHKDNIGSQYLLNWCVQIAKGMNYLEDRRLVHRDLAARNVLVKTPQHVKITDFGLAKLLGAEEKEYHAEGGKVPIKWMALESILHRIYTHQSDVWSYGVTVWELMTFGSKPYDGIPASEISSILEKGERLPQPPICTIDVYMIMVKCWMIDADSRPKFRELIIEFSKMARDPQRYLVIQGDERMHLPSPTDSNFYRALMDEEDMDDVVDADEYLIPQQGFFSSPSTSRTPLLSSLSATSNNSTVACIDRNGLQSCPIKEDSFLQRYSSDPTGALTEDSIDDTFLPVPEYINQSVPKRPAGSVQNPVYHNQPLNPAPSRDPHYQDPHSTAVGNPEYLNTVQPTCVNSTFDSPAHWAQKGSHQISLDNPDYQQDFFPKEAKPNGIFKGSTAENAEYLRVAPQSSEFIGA

[5] = target: T1, Epidermal growth factor receptor (Homo sapiens, UniProt P00533); assay: Inhibition of wild type EGFR phosphorylation in human A431 cells after 60 mins by mesoscale multiplex assay; format: cell-based, A-431
T1 sequence (P00533 whole entry): as the sequence (P00533 whole entry, looked up, stated change not applied) above

[6] = Selectivity ratio of IC50 for wild type EGFR phosphorylation in human A431 cells to IC50 for EGFR L858R/T790M double mutant phosphorylation in human NCI-H1975 cells; format: ADME, cell-based
[7] = Selectivity ratio of IC50 for wild type EGFR phosphorylation in human A431 cells to IC50 for EGFR 746 to 750 deletion mutant phosphorylation in human HCC827 cells; format: ADME, cell-based
Mus musculus [8] = assay: In vivo inhibition of EGFR L858R/T790M double mutant phosphorylation in human NCI-H1975 cells xenografted in athymic nude mouse at 30 mg/kg, po measured at 4 hrs by mesoscale multiplex assay relative to control; format: functional
Summary of the method: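 Female athymic nude mice carried matrigel plugs holding 5 x 10⁶ H1975 cells, n = 3 per group. Control or compound given at 30 mg/kg po. Plugs and plasma taken 4 h after dosing. p-EGFR in plug measured by quantitative MSD assay, given as % p-EGFR/PRAS40 vs control.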

NCI-H1975 [9] = assay: Antitumor activity against human NCI-H1975 cells xenografted in athymic nude mouse assessed as tumor growth inhibition at 30 mg/kg, po qd administered for 2 weeks started on day 6 post tumor implantation measured on day 19 relative to control; format: functional
Rattus norvegicus [10] = organism: Rattus norvegicus; assay: Hepatobiliary toxicity in Sprague-Dawley rat measured for 4 days; format: organism-based; details: in vivo, 96 h
[11] = (§1) Clearance in Sprague-Dawley rat at 1 mg/kg, iv; format: ADME, organism-based; details: Sprague-Dawley, in vivo
Summary of the method: (§2)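 Male Sprague Dawley rats, 3 animals per route; mean values. IV dose 1 mg/kg as a DMSO solution. Oral dose 10 mg/kg, in one of three vehicles by compound: 1% Pluronic F68/2% HPMC/15% HPBCD/82% water–methanesulfonic acid pH 4.5; 20% HPBCD/80% water–methanesulfonic acid pH 4.0; or 1% Pluronic F68/2% HPMC/97% water–methanesulfonic acid pH 4.0.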

[12] = Volume of distribution at steady state in Sprague-Dawley rat at 1 mg/kg, iv; format: ADME, organism-based; details: in vivo, read-out: Vdss; summary of the method: as §2
[13] = Half life in Sprague-Dawley rat at 1 mg/kg, iv; format: ADME, organism-based; details: in vivo; summary of the method: as §2
[14] = (§3) AUC (0 to infinity) in Sprague-Dawley rat at 10 mg/kg, po; format: ADME, organism-based; parameters: dose 10 mg/kg, route oral, time infinity; details: Sprague-Dawley, in vivo; summary of the method: as §2
[15] = (§4) Oral bioavailability in Sprague-Dawley rat at 10 mg/kg; format: ADME, organism-based; details: Sprague-Dawley, in vivo; summary of the method: as §2
Mus musculus [16] = assay: In vivo inhibition of EGFR L858R/T790M double mutant phosphorylation in human NCI-H1975 cells xenografted in athymic nude mouse at 30 mg/kg, po measured at >12 hrs by mesoscale multiplex assay relative to control; format: functional
Summary of the method: (§5)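 Time-course PD in mice carrying matrigel plugs of H1975 cells after a single oral dose of 30 mg/kg. Tumor cell plugs and plasma harvested at 2, 4, 8, 12 and 24 h post dose. Plug p-EGFR measured, and plasma drug concentration taken for Cmax.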

Mus musculus [17] = assay: Toxicity in athymic nude mouse xenografted with human NCI-H1975 cells assessed as change in body weight at 30 mg/kg, po qd administered for 2 weeks started on day 6 post tumor implantation; format: organism-based; details: in vivo, 336 h
[18] = AUC (0 to infinity) in athymic nude mouse xenografted with human NCI-H1975 cells at 30 mg/kg, po; format: ADME, organism-based; parameters: dose 30 mg/kg, route oral, time infinity; details: in vivo
[19] = AUC (0 to t) in athymic nude mouse xenografted with human NCI-H1975 cells at 30 mg/kg, po qd administered for 2 weeks started on day 6 post tumor implantation; format: ADME, organism-based; details: in vivo
[20] = target: T2, Tyrosine-protein kinase BTK (Homo sapiens, UniProt Q06187); assay: Competitive binding affinity to human BTK at 1 uM in presence of immobilized ligand relative to control
T2 sequence (Q06187 whole entry): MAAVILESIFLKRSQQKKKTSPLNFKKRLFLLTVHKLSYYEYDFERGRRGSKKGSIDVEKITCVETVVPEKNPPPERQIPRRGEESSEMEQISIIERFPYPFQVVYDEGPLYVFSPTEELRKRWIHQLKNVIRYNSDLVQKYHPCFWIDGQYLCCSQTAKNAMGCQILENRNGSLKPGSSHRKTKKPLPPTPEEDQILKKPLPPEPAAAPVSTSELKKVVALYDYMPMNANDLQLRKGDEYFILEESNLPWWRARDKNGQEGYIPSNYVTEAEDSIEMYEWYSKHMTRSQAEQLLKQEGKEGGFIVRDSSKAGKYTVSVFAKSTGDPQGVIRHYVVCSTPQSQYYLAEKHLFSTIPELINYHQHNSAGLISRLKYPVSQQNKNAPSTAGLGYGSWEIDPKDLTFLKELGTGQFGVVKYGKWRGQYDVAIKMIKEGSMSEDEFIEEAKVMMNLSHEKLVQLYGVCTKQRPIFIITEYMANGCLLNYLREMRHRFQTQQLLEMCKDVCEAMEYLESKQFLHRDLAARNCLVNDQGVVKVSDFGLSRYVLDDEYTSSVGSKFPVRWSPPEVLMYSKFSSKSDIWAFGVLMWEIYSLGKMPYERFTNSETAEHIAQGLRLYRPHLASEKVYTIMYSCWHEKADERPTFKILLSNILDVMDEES
Summary of the method: (§6)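 Kinase selectivity by competitive binding in the ScanMAX KINOMEscan panel of […] protein and lipid kinases. Compound tested at 1 μM; binding expressed as percentage of control (POC).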

[21] = Cmax in athymic nude mouse xenografted with human NCI-H1975 cells at 30 mg/kg, po measured at 2 hrs; format: ADME, organism-based; parameters: dose 30 mg/kg, route oral; details: in vivo; summary of the method: as §5
[22] = target: Dual specificity protein kinase TTK (Homo sapiens) (UniProt P33981); assay: Competitive binding affinity to human TTK at 1 uM in presence of immobilized ligand relative to control; summary of the method: as §6
Chain of Dual specificity protein kinase TTK (Homo sapiens) (P33981 whole entry): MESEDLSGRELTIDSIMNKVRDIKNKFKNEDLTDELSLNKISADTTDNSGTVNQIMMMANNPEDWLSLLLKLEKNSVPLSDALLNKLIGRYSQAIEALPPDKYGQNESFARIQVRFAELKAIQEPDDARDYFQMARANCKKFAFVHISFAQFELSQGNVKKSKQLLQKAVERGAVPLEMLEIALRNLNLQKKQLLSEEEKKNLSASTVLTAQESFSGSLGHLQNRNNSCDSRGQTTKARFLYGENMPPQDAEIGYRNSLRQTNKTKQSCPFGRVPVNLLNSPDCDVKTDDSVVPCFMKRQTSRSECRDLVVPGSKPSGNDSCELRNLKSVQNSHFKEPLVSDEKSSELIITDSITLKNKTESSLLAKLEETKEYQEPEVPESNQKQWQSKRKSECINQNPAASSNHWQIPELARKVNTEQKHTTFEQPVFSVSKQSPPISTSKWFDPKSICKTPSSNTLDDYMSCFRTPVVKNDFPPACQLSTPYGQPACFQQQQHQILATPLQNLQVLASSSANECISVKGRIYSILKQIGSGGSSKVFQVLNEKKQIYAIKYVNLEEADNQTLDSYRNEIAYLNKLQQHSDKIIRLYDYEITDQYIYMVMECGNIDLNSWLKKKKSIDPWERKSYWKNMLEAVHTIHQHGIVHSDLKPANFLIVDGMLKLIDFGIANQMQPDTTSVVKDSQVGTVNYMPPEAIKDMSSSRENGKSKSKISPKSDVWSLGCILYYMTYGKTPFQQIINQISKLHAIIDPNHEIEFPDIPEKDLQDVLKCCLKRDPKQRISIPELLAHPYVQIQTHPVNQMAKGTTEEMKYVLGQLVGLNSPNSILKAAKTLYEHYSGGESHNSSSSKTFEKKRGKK

[23] = target: Tyrosine-protein kinase Blk (Homo sapiens, UniProt P51451); assay: Competitive binding affinity to human BLK in presence of immobilized ligand
[24] = target: T2, Tyrosine-protein kinase BTK; assay: Competitive binding affinity to human BTK in presence of immobilized ligand
[25] = target: T1, Epidermal growth factor receptor; assay: Competitive binding affinity to human wild type EGFR in presence of immobilized ligand
[26] = target: Epidermal growth factor receptor (Homo sapiens, UniProt P00533, T790M); assay: Competitive binding affinity to human EGFR T790M mutant in presence of immobilized ligand; format: protein assay
[27] = target: Receptor tyrosine-protein kinase erbB-2 (Homo sapiens, UniProt P04626); assay: Competitive binding affinity to human ERBB2 in presence of immobilized ligand
[28] = target: Receptor tyrosine-protein kinase erbB-4 (Homo sapiens, UniProt Q15303); assay: Competitive binding affinity to human ERBB4 in presence of immobilized ligand
[29] = target: Cyclin-G-associated kinase (Homo sapiens, UniProt O14976); assay: Competitive binding affinity to human GAK in presence of immobilized ligand
[30] = target: Tyrosine-protein kinase ITK/TSK (Homo sapiens, UniProt Q08881); assay: Competitive binding affinity to human ITK in presence of immobilized ligand
[31] = target: Tyrosine-protein kinase JAK1 (Homo sapiens, UniProt P23458); assay: Competitive binding affinity to human JAK1 JH2 domain pseudokinase in presence of immobilized ligand
[32] = target: Tyrosine-protein kinase JAK3 (Homo sapiens, UniProt P52333); assay: Competitive binding affinity to human JAK3 in presence of immobilized ligand
[33] = target: Dual specificity protein kinase TTK (Homo sapiens, UniProt P33981); assay: Competitive binding affinity to human TTK in presence of immobilized ligand
[34] = target: Tyrosine-protein kinase TXK (Homo sapiens, UniProt P42681); assay: Competitive binding affinity to human TXK in presence of immobilized ligand
[35] = Fraction unbound in mouse plasma at 5 uM by rapid equilibrium dialysis method; format: ADME, cell-free
[36] = Fraction unbound in rat plasma at 5 uM by rapid equilibrium dialysis method; format: ADME, cell-free
[37] = Fraction unbound in human plasma at 5 uM by rapid equilibrium dialysis method; format: ADME, cell-free
[38] = Fraction unbound in dog plasma at 5 uM by rapid equilibrium dialysis method; format: ADME, cell-free, Canis lupus familiaris
human MDR1 (P-gp) [39] = assay: Permeability across pig LLC-PK1 cells transfected with human MDR1 gene; format: ADME, cell-based, Sus scrofa; details: read-out: permeability
rat MDR1 (P-gp) [40] = assay: Permeability across pig LLC-PK1 cells transfected with rat MDR1 gene; format: ADME, cell-based, Sus scrofa; details: read-out: permeability
rat MDR1 (P-gp) [41] = assay: Efflux ratio of permeability across pig LLC-PK1 cells transfected with rat MDR1 gene; format: ADME, cell-based, Sus scrofa
[42] = target: Epidermal growth factor receptor (Homo sapiens, UniProt P00533, L858R/T790M); assay: Inhibition of EGFR L858R/T790M double mutant phosphorylation in human NCI-H1975 cells after 60 mins by mesoscale multiplex assay; format: cell-based
Chain of Epidermal growth factor receptor (Homo sapiens, UniProt P00533, L858R/T790M) (P00533 25-1210 T790M/L858R limits assumed): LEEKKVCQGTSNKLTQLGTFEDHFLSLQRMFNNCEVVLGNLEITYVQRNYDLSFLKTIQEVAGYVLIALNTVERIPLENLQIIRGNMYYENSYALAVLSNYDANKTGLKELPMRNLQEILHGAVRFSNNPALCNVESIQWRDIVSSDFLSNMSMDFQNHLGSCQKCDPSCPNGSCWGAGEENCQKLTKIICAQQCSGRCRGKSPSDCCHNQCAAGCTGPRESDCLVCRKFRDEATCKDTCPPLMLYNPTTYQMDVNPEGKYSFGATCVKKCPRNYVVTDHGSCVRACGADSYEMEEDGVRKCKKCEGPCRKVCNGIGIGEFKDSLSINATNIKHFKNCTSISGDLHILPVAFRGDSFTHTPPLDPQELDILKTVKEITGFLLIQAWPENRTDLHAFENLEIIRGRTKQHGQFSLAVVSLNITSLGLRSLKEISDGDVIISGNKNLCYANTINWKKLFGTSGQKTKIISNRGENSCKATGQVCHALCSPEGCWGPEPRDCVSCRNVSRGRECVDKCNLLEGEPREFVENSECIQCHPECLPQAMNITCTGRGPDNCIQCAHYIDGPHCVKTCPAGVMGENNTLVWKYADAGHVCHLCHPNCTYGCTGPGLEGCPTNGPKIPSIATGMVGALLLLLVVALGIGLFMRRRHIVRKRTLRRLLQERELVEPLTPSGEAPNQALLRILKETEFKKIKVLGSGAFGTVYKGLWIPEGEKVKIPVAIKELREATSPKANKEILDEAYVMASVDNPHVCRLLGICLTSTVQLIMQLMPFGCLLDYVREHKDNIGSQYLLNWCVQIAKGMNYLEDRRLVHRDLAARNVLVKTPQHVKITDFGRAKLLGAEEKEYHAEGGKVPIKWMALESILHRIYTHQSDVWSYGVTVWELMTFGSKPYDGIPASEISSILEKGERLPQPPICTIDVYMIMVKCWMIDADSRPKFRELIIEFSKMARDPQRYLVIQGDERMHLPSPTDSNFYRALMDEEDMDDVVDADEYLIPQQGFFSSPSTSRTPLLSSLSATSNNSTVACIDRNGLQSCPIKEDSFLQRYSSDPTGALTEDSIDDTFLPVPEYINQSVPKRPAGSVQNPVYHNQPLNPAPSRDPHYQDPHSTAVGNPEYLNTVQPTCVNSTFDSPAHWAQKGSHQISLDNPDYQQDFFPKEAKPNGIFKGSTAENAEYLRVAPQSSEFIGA

Rattus norvegicus [43] = assay: as §1; format: ADME, organism-based; details: in vivo; summary of the method: as §2
Rattus norvegicus [44] = assay: as §3; format: ADME, organism-based; parameters: dose 10 mg/kg, route oral, time infinity; details: in vivo; summary of the method: as §2
Rattus norvegicus [45] = assay: as §4; format: ADME, organism-based; details: in vivo; summary of the method: as §2

## C=CC(=O)Nc1cccc(-n2c(=O)c(Cc3ccccc3)cc3cnc(Nc4ccc(N5CCN(C)CC5)cc4OC)nc32)c1
NCI-H1975 [1]
  IC50: 4 nM
[2]
  IC50: 18 nM
A-431
  IC50: 250 nM

## C=CC(=O)Nc1cccc(-n2c(=O)cc(C)c3cnc(Nc4ccc(OCCN(C)C)cc4OC)nc32)c1
Human MDR1 (P-gp) [3]
  efflux ratio: > 37
NCI-H1975 [1]
  IC50: 4 nM
[2]
  IC50: 28 nM
A-431
  IC50: 2400 nM
[4]
  IC50: 9 nM
[5]
  IC50: 1050 nM
[6]
  Ratio IC50: > 100
[7]
  Ratio IC50: > 100
Mus musculus [8]
  inhibition in vivo at 30 mg/kg: 90%
NCI-H1975 [9]; read-out: TGI
  inhibition in vivo at 30 mg/kg: 90%
Rattus norvegicus [10]
  Activity: Non-toxic
[11]
  clearance: 150 mL/min/kg
[12]
  Vd: 22 L/kg
[13]
  half-life: 4.5 h
[14]
  AUC(0-inf): 0.66 µM·h
[15]
  bioavailability: 10%
Mus musculus [16]
  inhibition in vivo at 30 mg/kg: > 50%
Mus musculus [17]
  Activity: Non-toxic
[18]
  AUC(0-inf): 0.33 µM·h
[19]
  AUC(0-t) at 336 h: 0.56 µM·h
[20]
  Activity: 17%
[21]
  Cmax: 100 nM
[22]
  Activity: 4%
[23]
  Kd: 320 nM
[24]
  Kd: 290 nM
[25]
  Kd: 220 nM
[26]
  Kd: 0.96 nM
[27]
  Kd: 220 nM
[28]
  Kd: 130 nM
[29]
  Kd: 430 nM
[30]
  Kd: 140 nM
[31]
  Kd: 2800 nM
[32]
  Kd: 30 nM
[33]
  Kd: 81 nM
[34]
  Kd: 410 nM
[35]
  fraction unbound at 5 µM: 0.25
[36]
  fraction unbound at 5 µM: 0.27
[37]
  fraction unbound at 5 µM: 0.54
[38]
  fraction unbound at 5 µM: 0.46
Human MDR1 (P-gp) [39]
  Papp: 10 ×10⁻⁶ cm/s
Rat MDR1 (P-gp) [40]
  Papp: 10 ×10⁻⁶ cm/s
Rat MDR1 (P-gp) [41]
  efflux ratio: > 37

## C=CC(=O)Nc1cccc(-n2c(=O)ccc3cnc(Nc4ccc(N5CCN(C)CC5)cc4OC)nc32)c1
NCI-H1975 [1]
  IC50: 8 nM
[2]
  IC50: 4 nM
A-431
  IC50: 5230 nM
[42]
  IC50: 3 nM
[4]
  IC50: 3 nM
[5]
  IC50: 50 nM
[6]
  Ratio IC50: 17
[7]
  Ratio IC50: 17
[11]
  clearance: 148 mL/min/kg
[12]
  Vd: 19 L/kg
[13]
  half-life: 1.4 h
[14]
  AUC(0-inf): 0.18 µM·h
[15]
  bioavailability: 6.6%

## C=CC(=O)Nc1cccc(-n2c(=O)cc(C)c3cnc(Nc4ccc(N5CCN(C)CC5)cc4)nc32)c1
NCI-H1975 [1]
  IC50: 4 nM
[2]
  IC50: 7 nM
A-431
  IC50: > 3000 nM
Mus musculus [8]
  inhibition in vivo at 30 mg/kg: 5%

## C=CC(=O)Nc1cccc(-n2c(=O)cc(C)c3cnc(Nc4ccc(C5CCN(C)CC5)cc4OC)nc32)c1
NCI-H1975 [1]
  IC50: 4 nM
[2]
  IC50: 33 nM

## C=CC(=O)Nc1cccc(-n2c(=O)cc(C)c3cnc(Nc4ccc(N(C)CCN(C)C)cc4OC)nc32)c1
NCI-H1975 [1]
  IC50: 8 nM
[2]
  IC50: 22 nM
A-431
  IC50: > 1000 nM
[42]
  IC50: 6 nM
[4]
  IC50: 12 nM
[5]
  IC50: 521 nM
Mus musculus [8]
  inhibition in vivo at 30 mg/kg: 80%
NCI-H1975 [9]
  TGI: Active
Rattus norvegicus [10]
  Activity: Non-toxic
Rattus norvegicus [43]
  CL: 128 mL/min/kg
[12]
  Vd: 20 L/kg
[13]
  half-life: 2.6 h
Rattus norvegicus [44]
  AUC: 0.16 µM·h
Rattus norvegicus [45]
  F: 21%

## C=CC(=O)Nc1cccc(-n2c(=O)cc(C)c3cnc(Nc4ccc(N5CCNCC5)cc4OC)nc32)c1
NCI-H1975 [1]
  IC50: 68 nM
[2]
  IC50: 211 nM
A-431
  IC50: > 1000 nM
